Experiments:
[1] = molecular target: Hepatocyte growth factor receptor (Homo sapiens, UniProt P08581); assay: Inhibition of MET using Bio-HER2tide as substrate by TR-FRET assay in presence of 50 uM of ATP
[2] = molecular target: Mast/stem cell growth factor receptor Kit (Homo sapiens, UniProt P10721); assay: Inhibition of KIT using Bio-HER2tide as substrate by TR-FRET assay in presence of 50 uM of ATP
[3] = Clearance in human liver microsomes assessed as per mg of protein after 30 mins by LC/MS analysis; assay type: ADME, Microsome; conditions: read-out: CLH
Outline: (§1)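 1 µM compound incubated at 37 °C for 30 min with liver microsomes (0.5 mg protein/mL) in 50 mM phosphate buffer pH 7.4 with 1 mM NADPH. Reaction stopped with threefold volume of acetonitrile and centrifuged. Remaining compound in supernatant quantified by LC/MS.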

[4] = molecular target: Vascular endothelial growth factor receptor 2 (Homo sapiens, UniProt P35968); assay: Inhibition of KDR using Bio-Gastrintide as substrate by TR-FRET assay in presence of 50 uM of ATP
KARPAS-299 [5] = assay: Antiproliferative activity against human KARPAS299 cells after 96 hrs by cell counting assay; assay type: functional, cell-based; conditions: KARPAS-299, 96 h
Outline: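 KARPAS-299 cells exposed to a range of compound concentrations for 96 h. Growth inhibition read by Cell Counting Kit-8.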

[6] = Clearance in mouse liver microsomes assessed as per mg of protein after 30 mins by LC/MS analysis; assay type: ADME, Microsome; conditions: read-out: CLH; outline: as §1
[7] = molecular target: ALK tyrosine kinase receptor (Homo sapiens, UniProt Q9UM73)
ALK tyrosine kinase receptor, sequence (Q9UM73 whole entry): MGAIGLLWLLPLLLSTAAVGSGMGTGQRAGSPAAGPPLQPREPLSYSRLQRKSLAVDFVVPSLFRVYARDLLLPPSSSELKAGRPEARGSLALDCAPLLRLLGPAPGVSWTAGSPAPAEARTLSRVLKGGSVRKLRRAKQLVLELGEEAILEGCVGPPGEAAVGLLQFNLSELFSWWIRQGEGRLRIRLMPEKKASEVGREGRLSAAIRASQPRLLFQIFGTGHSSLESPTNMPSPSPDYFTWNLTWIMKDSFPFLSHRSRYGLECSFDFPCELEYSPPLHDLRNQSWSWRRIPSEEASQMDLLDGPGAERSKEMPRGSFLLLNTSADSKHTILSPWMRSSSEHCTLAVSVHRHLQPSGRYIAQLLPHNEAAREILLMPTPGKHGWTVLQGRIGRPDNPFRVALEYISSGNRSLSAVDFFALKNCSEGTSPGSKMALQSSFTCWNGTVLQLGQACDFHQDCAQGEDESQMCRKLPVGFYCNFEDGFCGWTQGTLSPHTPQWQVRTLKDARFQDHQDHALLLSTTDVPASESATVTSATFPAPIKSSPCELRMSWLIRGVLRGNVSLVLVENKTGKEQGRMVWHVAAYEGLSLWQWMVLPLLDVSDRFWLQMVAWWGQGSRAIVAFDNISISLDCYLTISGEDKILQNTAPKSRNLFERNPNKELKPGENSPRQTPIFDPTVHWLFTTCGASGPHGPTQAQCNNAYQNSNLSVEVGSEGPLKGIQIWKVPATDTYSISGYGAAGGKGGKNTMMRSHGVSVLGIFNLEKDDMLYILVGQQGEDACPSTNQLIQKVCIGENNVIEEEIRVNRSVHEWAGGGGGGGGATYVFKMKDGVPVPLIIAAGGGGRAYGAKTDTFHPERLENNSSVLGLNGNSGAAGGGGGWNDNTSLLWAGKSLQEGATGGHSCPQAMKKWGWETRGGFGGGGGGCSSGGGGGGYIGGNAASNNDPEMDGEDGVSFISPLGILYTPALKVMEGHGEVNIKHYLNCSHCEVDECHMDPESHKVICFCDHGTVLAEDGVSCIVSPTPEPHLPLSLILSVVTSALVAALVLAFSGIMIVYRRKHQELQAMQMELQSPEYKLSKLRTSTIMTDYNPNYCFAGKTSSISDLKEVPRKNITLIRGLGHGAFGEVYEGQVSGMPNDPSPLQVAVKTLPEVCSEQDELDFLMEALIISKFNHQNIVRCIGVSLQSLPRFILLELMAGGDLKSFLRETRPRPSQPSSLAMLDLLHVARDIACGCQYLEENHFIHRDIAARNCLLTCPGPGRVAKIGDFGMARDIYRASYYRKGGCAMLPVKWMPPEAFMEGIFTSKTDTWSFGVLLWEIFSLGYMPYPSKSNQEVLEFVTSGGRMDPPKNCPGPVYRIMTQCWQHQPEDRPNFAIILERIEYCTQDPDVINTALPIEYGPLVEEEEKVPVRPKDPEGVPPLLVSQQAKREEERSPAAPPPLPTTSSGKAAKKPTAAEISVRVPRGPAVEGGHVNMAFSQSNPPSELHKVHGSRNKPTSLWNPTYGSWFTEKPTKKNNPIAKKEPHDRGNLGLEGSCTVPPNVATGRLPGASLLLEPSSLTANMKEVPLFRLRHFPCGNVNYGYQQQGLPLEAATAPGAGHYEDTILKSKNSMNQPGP

[8] = AUC in Sprague-Dawley rat at 1 mg/kg, po; assay type: ADME, organism-based; parameters: dose 1 mg/kg, route oral; conditions: plasma
Outline: (§2)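 Sprague–Dawley rats, n = 3 per group, dosed po or iv at 1 mg/kg in 10% N,N-dimethylacetamide, 20% HP-β-CD and 0.02 M HCl in water. Heparinized blood taken at 0.08–72 h after iv and 0.50–72 h after po. Plasma analysed by LC–MS/MS.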

[9] = Volume of distribution at steady state in Sprague-Dawley rat at 1 mg/kg, iv; assay type: ADME, organism-based; parameters: dose 1 mg/kg, route intravenous; conditions: in vivo, read-out: Vdss; outline: as §2
KARPAS-299 [10] = assay: Antitumor activity against human KARPAS299 cells expressing NPM-ALK xenografted mouse model assessed as tumor growth inhibition at 20 mg/kg, po; assay type: functional; conditions: read-out: GI
in vivo [11] = conditions: cynomolgus monkey, po, 0.5 mg/kg
[12] = Total clearance in cynomolgus monkey at 0.5 mg/kg, iv; assay type: ADME, organism-based, Macaca fascicularis; parameters: dose 0.5 mg/kg, route intravenous; conditions: in vivo
Outline: (§3)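 Fasted cynomolgus monkeys, n = 2 per group, dosed po or iv at 0.5 mg/kg in 10% DMSO, 20% HP-β-CD and 0.02 M HCl in water. Heparinized blood sampled at 0.08–48 h after iv and 0.50–48 h after po. Plasma quantified by LC–MS/MS.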

[13] = Half life in Sprague-Dawley rat at 1 mg/kg, po; assay type: ADME, organism-based; parameters: dose 1 mg/kg, route oral; conditions: in vivo; outline: as §2
[14] = Volume of distribution at steady state in cynomolgus monkey at 0.5 mg/kg, iv; assay type: ADME, organism-based, Macaca fascicularis; parameters: dose 0.5 mg/kg, route intravenous; conditions: in vivo, read-out: Vdss; outline: as §3
NCI-H2228 = assay: Antitumor activity against human NCI-H2228 cells expressing EML4-ALK xenografted mouse model assessed as tumor growth inhibition at 20 mg/kg, po; assay type: functional; conditions: read-out: GI
[15] = Oral bioavailability in Sprague-Dawley rat at 1 mg/kg; assay type: ADME, organism-based; conditions: in vivo; outline: as §2
[16] = Cmax in Sprague-Dawley rat at 1 mg/kg, po; assay type: ADME, organism-based; parameters: dose 1 mg/kg, route oral; conditions: in vivo; outline: as §2
[17] = Oral bioavailability in cynomolgus monkey at 0.5 mg/kg; assay type: ADME, organism-based, Macaca fascicularis; conditions: in vivo; outline: as §3
in vivo [18] = conditions: cynomolgus monkey, iv, 0.5 mg/kg
[19] = AUC in cynomolgus monkey at 0.5 mg/kg, po; assay type: ADME, organism-based, Macaca fascicularis; parameters: dose 0.5 mg/kg, route oral; conditions: plasma; outline: as §3
[20] = Total clearance in Sprague-Dawley rat at 1 mg/kg, iv; assay type: ADME, organism-based; parameters: dose 1 mg/kg, route intravenous; conditions: in vivo; outline: as §2
[21] = Half life in Sprague-Dawley rat at 1 mg/kg, iv; assay type: ADME, organism-based; parameters: dose 1 mg/kg, route intravenous; conditions: in vivo; outline: as §2
Mus musculus = assay: Toxicity in human NCI-H2228 cells expressing EML4-ALK xenografted mouse model assessed as body weight loss at 20 mg/kg, po; conditions: in vivo
[22] = Cmax in cynomolgus monkey at 0.5 mg/kg, po; assay type: ADME, organism-based, Macaca fascicularis; parameters: dose 0.5 mg/kg, route oral; conditions: in vivo; outline: as §3

Hepatocyte growth factor receptor, sequence (P08581 whole entry): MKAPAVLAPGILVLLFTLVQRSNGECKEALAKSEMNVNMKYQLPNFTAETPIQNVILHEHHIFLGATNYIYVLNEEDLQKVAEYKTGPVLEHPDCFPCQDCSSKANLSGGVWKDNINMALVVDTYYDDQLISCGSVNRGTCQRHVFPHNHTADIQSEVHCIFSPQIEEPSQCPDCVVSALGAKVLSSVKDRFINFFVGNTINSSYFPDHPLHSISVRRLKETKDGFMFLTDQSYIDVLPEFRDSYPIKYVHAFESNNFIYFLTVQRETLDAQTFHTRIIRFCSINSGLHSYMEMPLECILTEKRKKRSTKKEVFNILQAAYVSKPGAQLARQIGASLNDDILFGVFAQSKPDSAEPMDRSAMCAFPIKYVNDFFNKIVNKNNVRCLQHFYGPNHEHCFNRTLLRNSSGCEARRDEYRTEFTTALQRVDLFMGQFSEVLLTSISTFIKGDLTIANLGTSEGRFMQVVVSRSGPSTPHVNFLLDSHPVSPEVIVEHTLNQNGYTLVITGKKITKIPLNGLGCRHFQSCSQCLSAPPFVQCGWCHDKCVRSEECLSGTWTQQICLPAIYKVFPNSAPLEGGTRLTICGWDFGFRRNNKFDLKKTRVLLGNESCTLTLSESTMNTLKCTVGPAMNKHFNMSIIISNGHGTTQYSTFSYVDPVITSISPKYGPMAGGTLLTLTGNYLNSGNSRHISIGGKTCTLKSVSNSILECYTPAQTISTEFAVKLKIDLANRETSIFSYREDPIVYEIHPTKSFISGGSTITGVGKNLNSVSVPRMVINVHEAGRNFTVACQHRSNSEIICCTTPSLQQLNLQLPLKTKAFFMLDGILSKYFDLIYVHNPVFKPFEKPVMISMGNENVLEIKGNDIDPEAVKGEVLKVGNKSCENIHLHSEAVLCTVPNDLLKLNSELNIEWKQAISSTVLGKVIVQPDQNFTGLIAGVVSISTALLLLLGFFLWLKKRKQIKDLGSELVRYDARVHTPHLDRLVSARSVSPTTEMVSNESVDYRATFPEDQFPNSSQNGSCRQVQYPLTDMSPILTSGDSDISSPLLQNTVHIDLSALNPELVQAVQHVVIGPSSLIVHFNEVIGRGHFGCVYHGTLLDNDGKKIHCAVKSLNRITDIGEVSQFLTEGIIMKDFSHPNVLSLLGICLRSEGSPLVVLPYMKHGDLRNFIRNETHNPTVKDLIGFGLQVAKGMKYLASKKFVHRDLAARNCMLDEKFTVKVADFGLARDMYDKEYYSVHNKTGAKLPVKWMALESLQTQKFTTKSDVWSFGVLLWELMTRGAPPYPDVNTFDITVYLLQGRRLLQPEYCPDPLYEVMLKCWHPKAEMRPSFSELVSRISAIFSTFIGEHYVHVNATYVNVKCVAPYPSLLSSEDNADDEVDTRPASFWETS
Mast/stem cell growth factor receptor Kit, sequence (P10721 whole entry): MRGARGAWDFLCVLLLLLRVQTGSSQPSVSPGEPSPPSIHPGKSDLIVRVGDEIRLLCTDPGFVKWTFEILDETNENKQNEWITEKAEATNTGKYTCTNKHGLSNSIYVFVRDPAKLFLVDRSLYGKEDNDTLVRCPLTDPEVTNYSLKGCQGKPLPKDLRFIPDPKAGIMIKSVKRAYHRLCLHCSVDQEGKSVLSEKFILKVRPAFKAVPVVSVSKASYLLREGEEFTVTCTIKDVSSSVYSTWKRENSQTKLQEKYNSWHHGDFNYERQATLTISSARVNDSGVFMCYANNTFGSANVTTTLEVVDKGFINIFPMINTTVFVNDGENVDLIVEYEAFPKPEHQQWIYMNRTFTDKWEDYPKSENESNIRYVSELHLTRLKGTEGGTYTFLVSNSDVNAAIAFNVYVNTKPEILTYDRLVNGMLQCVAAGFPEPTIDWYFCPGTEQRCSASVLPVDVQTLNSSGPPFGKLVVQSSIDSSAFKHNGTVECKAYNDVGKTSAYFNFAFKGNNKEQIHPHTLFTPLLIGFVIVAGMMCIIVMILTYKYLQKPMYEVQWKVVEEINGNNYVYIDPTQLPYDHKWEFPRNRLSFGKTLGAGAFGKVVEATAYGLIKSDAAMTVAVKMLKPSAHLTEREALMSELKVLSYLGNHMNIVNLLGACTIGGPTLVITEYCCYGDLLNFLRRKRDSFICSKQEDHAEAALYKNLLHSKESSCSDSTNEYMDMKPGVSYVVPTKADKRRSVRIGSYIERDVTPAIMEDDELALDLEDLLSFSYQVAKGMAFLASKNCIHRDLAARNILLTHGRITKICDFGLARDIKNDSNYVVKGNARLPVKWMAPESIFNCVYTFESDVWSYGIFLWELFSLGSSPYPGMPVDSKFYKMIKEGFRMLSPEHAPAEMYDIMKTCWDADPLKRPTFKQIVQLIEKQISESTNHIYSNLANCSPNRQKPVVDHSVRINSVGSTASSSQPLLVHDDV

| SMILES | IC50 [1] [nM] | IC50 [2] [nM] | microsomal CLint [3] [µL/min/mg] | IC50 [4] [nM] | IC50 (KARPAS-299 [5]) [nM] | microsomal CLint [6] [µL/min/mg] | IC50 [7] [nM] | other results |
| --- | --- | --- | --- | --- | --- | --- | --- | --- |
| CCc1cc2c(cc1N1CCN(C3COC3)CC1)C(C)(C)c1[nH]c3cc(C#N)ccc3c1C2=O | > 5000 | > 5000 |  | > 5000 |  |  |  |  |
| CCCc1cc2c(cc1N1CCC(N3CCOCC3)CC1)C(C)(C)c1[nH]c3cc(C#N)ccc3c1C2=O | > 5000 | > 5000 | 17.1 | > 5000 | 26.1 | 58.5 | 1.1 |  |
| CCc1cc2c(cc1N1CCC(N3CCOCC3)CC1)C(C)(C)c1[nH]c3cc(C#N)ccc3c1C2=O [ALECTINIB] | > 5000 | > 5000 | 17.7 |  | 3 | 8.7 |  | AUC [8]: 1400 ng·h/mL; Vd [9]: 9.33 L/kg; inhibition in vivo at 20 mg/kg (KARPAS-299 [10]): 119%; half-life (in vivo [11]): 8.38 h; clearance [12]: 6.04 mL/min/kg; half-life [13]: 12.6 h; Vd [14]: 5.28 L/kg; inhibition in vivo at 20 mg/kg (NCI-H2228): 168%; bioavailability [15]: 65.2%; Cmax [16]: 60.8 ng/mL; bioavailability [17]: 50.4%; half-life (in vivo [18]): 10.4 h; AUC [19]: 696 ng·h/mL; clearance [20]: 7.79 mL/min/kg; half-life [21]: 17.8 h; Activity (Mus musculus): Non-toxic; Cmax [22]: 55.8 ng/mL |
| CCc1cc2c(cc1N1CCN(C3CC3)CC1)C(C)(C)c1[nH]c3cc(C#N)ccc3c1C2=O | > 5000 | > 5000 | 22.1 | 4210 | 45.8 | 3.3 | 5.2 |  |
| CC1(C)c2ccc(C3CCN(C4CC4)CC3)cc2C(=O)c2c1[nH]c1cc(C#N)ccc21 | > 5000 | > 5000 | 59.1 | 882 | 121 | 20 | 44 |  |
| CC1(C)c2cc(N3CCC(N4CCOCC4)CC3)ccc2C(=O)c2c1[nH]c1cc(C#N)ccc21 | > 5000 | 2990 | 106 | 759 | 26.5 | 72 | 16 |  |
| CC1(C)c2ccc(N3CCN(C4CC4)CC3)cc2C(=O)c2c1[nH]c1cc(C#N)ccc21 | > 5000 | > 5000 | 16.4 | > 5000 | 238 | 24.9 | 233 |  |

More lines, main results first:

| IC50 [1] [nM] | IC50 [2] [nM] | microsomal CLint [3] [µL/min/mg] | IC50 [4] [nM] | IC50 (KARPAS-299 [5]) [nM] | microsomal CLint [6] [µL/min/mg] | IC50 [7] [nM] | SMILES | other results |
| --- | --- | --- | --- | --- | --- | --- | --- | --- |
| > 5000 | > 5000 | 14.2 | > 5000 | 151 | 20.6 |  | CC1(C)c2ccc(N3CCN(C4COC4)CC3)cc2C(=O)c2c1[nH]c1cc(C#N)ccc21 |  |
| > 5000 | > 5000 | 15.6 | 3120 | 22.4 | 4.4 | 2.4 | CCc1cc2c(cc1N1CCN(C3CCC3)CC1)C(C)(C)c1[nH]c3cc(C#N)ccc3c1C2=O |  |
| > 5000 | > 5000 | 38.6 | 2520 | 86.9 | 38.6 | 67 | CC1(C)c2ccc(C3CCN(C4COC4)CC3)cc2C(=O)c2c1[nH]c1cc(C#N)ccc21 |  |
| > 5000 | 1060 | 23 | 186 | 4.8 | 15.8 |  | Cc1cc2c(cc1N1CCC(N3CCOCC3)CC1)C(C)(C)c1[nH]c3cc(C#N)ccc3c1C2=O |  |

Source: ChEMBL document CHEMBL1938232 (Bioorg Med Chem, 2012)
